Measurements as given in ChEMBL document CHEMBL1154049, “A versatile photoactivatable probe designed to label the diphosphate binding site of farnesyl diphosphate utilizing enzymes” (Bioorg Med Chem, 2009).
pIC50, pKi: −log10 of the molar value. Active and inactive are the calls of the source. No cut-off for these calls is given here.

What was measured:
[1] = biological target: T1, Protein farnesyltransferase/geranylgeranyltransferase type-1 subunit alpha (Saccharomyces cerevisiae S288c, UniProt P29703); test: Inhibition of Saccharomyces cerevisiae protein farnesyltransferase assessed as farnesylation of N-dansyl-GCVIA
T1 sequence (P29703 whole entry): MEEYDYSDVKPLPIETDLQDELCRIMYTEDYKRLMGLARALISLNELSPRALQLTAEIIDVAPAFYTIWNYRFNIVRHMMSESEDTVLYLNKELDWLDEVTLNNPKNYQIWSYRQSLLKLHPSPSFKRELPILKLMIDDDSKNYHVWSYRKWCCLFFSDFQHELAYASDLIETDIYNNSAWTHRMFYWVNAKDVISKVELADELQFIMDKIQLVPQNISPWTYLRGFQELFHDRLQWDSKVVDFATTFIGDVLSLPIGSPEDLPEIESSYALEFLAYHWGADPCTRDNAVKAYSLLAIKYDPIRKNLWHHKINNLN
Summary of the method: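 Purified ScPFTase at 5.0 nM; continuous fluorescence assay following dansyl fluorescence rise as N-dansyl-GCVIA (2.4 µM) is prenylated. For IC50, FPP fixed at 2.4 µM, inhibitor 0–20 µM, duplicates, direct fit of rate vs inhibitor concentration. For KI, 4×6 grid of duplicates with FPP at 1, 2, 5, 7.0 µM and inhibitor 0–2 µM; initial velocities, Eadie-Hofstee plot.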

[2] = biological target: T2, Protein farnesyltransferase/geranylgeranyltransferase type-1 subunit alpha (Saccharomyces cerevisiae S288c) (UniProt P29703); test: Binding affinity to Saccharomyces cerevisiae protein farnesyltransferase assessed as photolabeling at 29 uM by SDS-PAGE based phosphor imaging analysis in presence of excess farnesyl diphosphate; conditions: tested as the 32P-labelled form
T2 sequence (whole entry): T1 sequence (P29703 whole entry)
Summary of the method: (§1)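 Purified enzyme (50 µg/mL) in 52 mM Tris·HCl pH 7.0, 5.8 mM DTT, 12 mM MgCl2, 12 µM ZnCl2, 25 mM NH4HCO3 with [32P]probe 29 µM; irradiated 350 nm, 6 h, 4 °C; protection runs add FPP 100 µM final. SDS loading buffer, 70 °C 20 min, 12% Tris-Tricine SDS-PAGE, Coomassie stain, phosphorimaging.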

[3] = biological target: T2, Protein farnesyltransferase/geranylgeranyltransferase type-1 subunit alpha (Saccharomyces cerevisiae S288c); test: Binding affinity to Saccharomyces cerevisiae protein farnesyltransferase assessed as enzyme beta subunit photolabeling at 29 uM by SDS-PAGE based phosphor imaging analysis; conditions: tested as the 32P-labelled form; summary of the method: as §1
[4] = biological target: T3, Farnesyl diphosphate synthase (Escherichia coli K-12) (UniProt P22939); test: Binding affinity to Escherichia coli farnesyl diphosphate synthase assessed as photolabeling at 29 uM by SDS-PAGE based phosphor imaging analysis in absence of UV irradiation; conditions: tested as the 32P-labelled form
T3 sequence (whole entry): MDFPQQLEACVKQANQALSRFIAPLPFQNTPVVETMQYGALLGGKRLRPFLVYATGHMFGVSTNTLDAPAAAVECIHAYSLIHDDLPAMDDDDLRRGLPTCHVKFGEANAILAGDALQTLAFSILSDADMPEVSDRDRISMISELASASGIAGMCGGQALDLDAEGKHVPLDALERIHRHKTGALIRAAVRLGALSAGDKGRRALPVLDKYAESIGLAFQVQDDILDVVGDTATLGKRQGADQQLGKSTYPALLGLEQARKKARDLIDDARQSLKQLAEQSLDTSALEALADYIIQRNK

[5] = tested on: Drosophila melanogaster; test: Binding affinity to Drosophila melanogaster farnesyl diphosphate synthase assessed as photolabeling at 29 uM by SDS-PAGE based phosphor imaging analysis in presence of excess farnesyl diphosphate; conditions: tested as the 32P-labelled form; summary of the method: as §1
[6] = biological target: T2, Protein farnesyltransferase/geranylgeranyltransferase type-1 subunit alpha (Saccharomyces cerevisiae S288c); test: Binding affinity to Saccharomyces cerevisiae protein farnesyltransferase assessed as enzyme alpha subunit photolabeling at 29 uM by SDS-PAGE based phosphor imaging analysis; conditions: tested as the 32P-labelled form; summary of the method: as §1
[7] = biological target: T2, Protein farnesyltransferase/geranylgeranyltransferase type-1 subunit alpha (Saccharomyces cerevisiae S288c); test: Activity at Saccharomyces cerevisiae protein farnesyltransferase upto 200 uM by continuous fluorescence assay
Summary of the method: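 Purified yeast PFTase; continuous fluorescence read-out of dansyl signal increase on prenylation of N-dansyl-GCVIA acceptor, with analogue replacing FPP at up to 200 µM.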

[8] = tested on: Nostoc; test: Inhibition of Nostoc PCC 7120 sesquiterpene synthase in presence of farnesyl diphosphate
Summary of the method: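 Purified cyclase (10 µg) in 200 µL 10 mM Tris·HCl pH 8.0, 10 mM MgCl2, 1.0 mM 2-mercaptoethanol with probe and/or FPP (50, 100 or 200 µM), sealed vial, 18 h at 25 °C; headspace sampled 10 min by SPME, GC/MS analysis of sesquiterpene product.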

[9] = biological target: T3, Farnesyl diphosphate synthase (Escherichia coli K-12); test: Binding affinity to Escherichia coli farnesyl diphosphate synthase assessed as photolabeling at 29 uM by SDS-PAGE based phosphor imaging analysis; conditions: tested as the 32P-labelled form; summary of the method: as §1
[10] = biological target: T3, Farnesyl diphosphate synthase (Escherichia coli K-12); test: Binding affinity to Escherichia coli farnesyl diphosphate synthase assessed as photolabeling at 29 uM by SDS-PAGE based phosphor imaging analysis in presence of excess farnesyl diphosphate; conditions: tested as the 32P-labelled form; summary of the method: as §1
[11] = biological target: T2, Protein farnesyltransferase/geranylgeranyltransferase type-1 subunit alpha (Saccharomyces cerevisiae S288c); test: Binding affinity to Saccharomyces cerevisiae protein farnesyltransferase assessed as photolabeling at 29 uM by SDS-PAGE based phosphor imaging analysis in absence of UV irradiation; conditions: tested as the 32P-labelled form
[12] = tested on: Nostoc; test: Binding affinity to Nostoc PCC 7120 sesquiterpene synthase assessed as photolabeling at 29 uM by SDS-PAGE based phosphor imaging analysis in presence of excess farnesyl diphosphate; conditions: tested as the 32P-labelled form; summary of the method: as §1
[13] = tested on: Drosophila melanogaster; test: Binding affinity to Drosophila melanogaster farnesyl diphosphate synthase assessed as photolabeling at 29 uM by SDS-PAGE based phosphor imaging analysis; conditions: tested as the 32P-labelled form; summary of the method: as §1
[14] = tested on: Drosophila melanogaster; test: Binding affinity to Drosophila melanogaster farnesyl diphosphate synthase assessed as photolabeling at 29 uM by SDS-PAGE based phosphor imaging analysis in absence of UV irradiation; conditions: tested as the 32P-labelled form
[15] = tested on: Nostoc; test: Binding affinity to Nostoc PCC 7120 sesquiterpene synthase assessed as photolabeling at 29 uM by SDS-PAGE based phosphor imaging analysis; conditions: tested as the 32P-labelled form; summary of the method: as §1
[16] = tested on: Nostoc; test: Substrate activity at Nostoc PCC 7120 sesquiterpene synthase in absence of farnesyl diphosphate; conditions: tested as the 32P-labelled form

| SMILES | pIC50 [1] | pKi [1] | Activity [2] | Activity [3] | Activity [4] | Activity [5] | Activity [6] | Activity [7] | inhibition [8] | Activity [9] | Activity [10] | Activity [11] | Activity [12] | Activity [13] [%] | Activity [14] | Activity [15] | Activity [16] |
| --- | --- | --- | --- | --- | --- | --- | --- | --- | --- | --- | --- | --- | --- | --- | --- | --- | --- |
| C/C(=C\COP(=O)(O)OP(=O)(O)O)COCc1cccc(C(=O)c2ccccc2)c1 | 5.47 | 6.21 |  |  |  |  |  |  |  |  |  |  |  |  |  |  |  |
| CC(C)=CCC/C(C)=C/CC/C(C)=C/COP(=O)(O)OP(=O)(O)Cc1ccc(C(=O)c2ccccc2)cc1 | 5.52 | 6.32 | inactive | Active | inactive | inactive | inactive | inactive | inactive | Active | inactive | inactive | inactive | 46 | inactive | Active | Active |
| CC(C)=CCC/C(C)=C/CC/C(C)=C/COP(=O)(O)OP(=O)(O)Cc1cccc(C(=O)c2ccccc2)c1 | 5.24 |  | inactive | Active |  |  | inactive | inactive |  |  |  | inactive |  |  |  |  |  |
| C/C(=C\COP(=O)(O)OP(=O)(O)O)CC/C=C(\C)COC(=O)[C-]([N+]#N)C(F)(F)F | 6.14 | 6.70 |  |  |  |  |  |  |  |  |  |  |  |  |  |  |  |
